The source of these data is ChEMBL document CHEMBL1142515, “Synthesis and evaluation of structurally constrained quinazolinone derivatives as potent and selective histamine H3 receptor inverse agonists” (J Med Chem, 2008).

The target of data set [1] is T1, Histamine H3 receptor (Homo sapiens, UniProt Q9Y5N1). In words: Antagonist activity at human cloned histamine H3 receptor expressed in CHO-K1 cells assessed as inhibition of R-alpha-methylhistamine-induced [35S]GTPgammaS binding. The format is functional, cell-based.
Data set [2] addresses Voltage-gated inwardly rectifying potassium channel KCNH2 (Homo sapiens, UniProt Q12809). The experiment in a line: Antagonist activity at human ERG in HEK293 cells assessed as inhibition of [35S]N-[(4R)-1'-[(2R)-6-cyano-1,2,3,4-tetrahydro-2-naphthalenyl]-3,4-dihydro-4-hydroxyspiro[2H-1-benzopyran-2,4'-piperidin]-6-yl]methanesulfonamide binding.
A short description of data set [3]: Ratio of drug level in brain to plasma in Sprague-Dawley rat at 10 mg/kg, po after 2 hrs. The format is ADME, organism-based. Also noted: dose 10 mg/kg, route oral. To be noted: read-out: BPR. The procedure, abridged:
(§1)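 Male SD rats dosed orally at 10 mg/kg. Plasma, brain and CSF concentrations determined 2 h after dosing. Brain/plasma ratio taken from these levels. Mean of n = 3 animals.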

Data set [4] can be described thus: Plasma clearance in Sprague-Dawley rat at 1 mg/kg, iv. The class given is ADME, organism-based. Also noted: dose 1 mg/kg, route intravenous. The procedure, abridged:
(§2)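 Male SD rats, male Beagle dogs, male rhesus monkeys given single doses iv (PEG400/EtOH/H2O 50/10/40) or po by gavage (0.5% methylcellulose suspension). Rats 1 mg/kg iv and 3 mg/kg po; dogs and monkeys 0.3 mg/kg iv and 1 mg/kg po. Plasma sampled at multiple times up to 24 h, deproteinized with ethanol plus internal standard. Mean of n = 3 animals/dose.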

Data set [5] can be described thus: Cmax in Beagle dog at 0.3 mg/kg, iv and 1 mg/kg, po. The format is ADME, organism-based, Canis lupus familiaris. The settings on record: in vivo. The method in brief:
as §2

Data set [6] deals with LLC-PK1. In words: Ratio of permeability from apical to basolateral side over basolateral to apical side in pig LLC-PK1 cells expressing mouse MDR1a. The class given is ADME, cell-based, Sus scrofa.
A short description of data set [7]: Cmax in Sprague-Dawley rat at 1 mg/kg, iv and 3 mg/kg, po. The class given is ADME, organism-based. The settings on record: in vivo. The procedure, abridged:
as §2

Data set [8] can be described thus: Plasma concentration in Sprague-Dawley rat at 10 mg/kg, po after 2 hrs. The format is ADME, organism-based. Set-up: dose 10 mg/kg, route oral. The procedure, abridged: as §1
Data set [9] is described as follows: AUC (0 to infinity) in Sprague-Dawley rat at 3 mg/kg, po. The format is ADME, organism-based. To be noted: plasma. Set-up: time infinity, dose 3 mg/kg, route oral. The method in brief:
as §2

Data set [10] deals with Canis familiaris. In words: Oral bioavailability in Beagle dog at 1 mg/kg. The format is ADME, organism-based, Canis lupus familiaris. To be noted: in vivo. The method in brief:
as §2

A short description of data set [11]: Ratio of drug level in cerebrospinal fluid to brain in Sprague-Dawley rat at 10 mg/kg, po after 2 hrs. To be noted: in vivo. The class given is ADME, organism-based, CSF/Brain. Also noted: dose 10 mg/kg, route oral.
For data set [12], the system named is Brain. In words: Drug level in Sprague-Dawley rat brain at 10 mg/kg, po after 2 hrs. The format is ADME, organism-based. Set-up: dose 10 mg/kg, route oral. To be noted: in vivo. The method in brief: as §1
For data set [13], the system named is Canis familiaris. In words: AUC (0 to infinity) in Beagle dog at 1 mg/kg, po. The format is ADME, organism-based, Canis lupus familiaris, Plasma. Set-up: time infinity, dose 1 mg/kg, route oral. To be noted: in vivo. The method in brief:
as §2

Data set [14] can be described thus: Drug level in Sprague-Dawley rat cerebrospinal fluid at 10 mg/kg, po after 2 hrs. The class given is ADME, organism-based. Also noted: dose 10 mg/kg, route oral. The settings on record: read-out: Drug uptake. The method in brief: as §1
The target in data set [15] is Histamine H3 receptor (Mus musculus, UniProt P58406). The experiment in a line: Displacement of [3H]N-alpha-methylhistamine from mouse recombinant histamine H3 receptor.
Data set [16] deals with T1, Histamine H3 receptor. In words: Displacement of [3H]N-alpha-methylhistamine from human recombinant histamine H3 receptor expressed in CHO-K1 cells. The format is cell-based. (In general: In a radioligand displacement assay an active substance lowers the binding of a labelled ligand.)
The subject of data set [17] is Rhesus monkey. The experiment in a line: Oral bioavailability in rhesus monkey at 1 mg/kg. The class given is ADME, organism-based, Macaca mulatta. To be noted: in vivo. The method in brief: as §2
Data set [18] deals with Histamine H3 receptor (Rattus norvegicus, UniProt Q9QYN8). The experiment in a line: Displacement of [3H]N-alpha-methylhistamine from rat recombinant histamine H3 receptor expressed in HEK293 cells. The format is cell-based.
Data set [19] has as its system LLC-PK1. The experiment in a line: Ratio of permeability from apical to basolateral side over basolateral to apical side in pig LLC-PK1 cells expressing human MDR1. The class given is ADME, cell-based, Sus scrofa.
A short description of data set [20]: Oral bioavailability in Sprague-Dawley rat at 3 mg/kg. The class given is ADME, organism-based. To be noted: in vivo. The procedure, abridged: as §2
Data set [21] is described as follows: Cmax in rhesus monkey at 0.3 mg/kg, iv and 1 mg/kg, po. The format is ADME, organism-based, Macaca mulatta. To be noted: in vivo. The method in brief: as §2
Data set [22] relates to Rhesus monkey. In words: AUC (0 to infinity) in rhesus monkey at 1 mg/kg, po. The format is ADME, organism-based, Macaca mulatta, Plasma. Set-up: time infinity, dose 1 mg/kg, route oral. The settings on record: in vivo. The method in brief: as §2

T1 sequence (Q9Y5N1 whole entry): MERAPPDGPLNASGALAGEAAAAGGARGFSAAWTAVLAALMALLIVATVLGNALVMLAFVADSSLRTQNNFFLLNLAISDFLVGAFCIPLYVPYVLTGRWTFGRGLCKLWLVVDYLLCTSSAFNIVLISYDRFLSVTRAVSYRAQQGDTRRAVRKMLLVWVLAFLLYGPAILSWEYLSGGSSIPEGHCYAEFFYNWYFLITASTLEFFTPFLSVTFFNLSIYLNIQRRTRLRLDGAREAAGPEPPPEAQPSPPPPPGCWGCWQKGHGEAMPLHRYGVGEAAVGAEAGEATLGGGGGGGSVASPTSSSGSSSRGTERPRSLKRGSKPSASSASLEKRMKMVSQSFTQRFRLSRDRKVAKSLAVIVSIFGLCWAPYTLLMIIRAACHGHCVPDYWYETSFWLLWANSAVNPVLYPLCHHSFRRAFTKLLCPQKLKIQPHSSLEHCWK
Voltage-gated inwardly rectifying potassium channel KCNH2, sequence (Q12809 whole entry): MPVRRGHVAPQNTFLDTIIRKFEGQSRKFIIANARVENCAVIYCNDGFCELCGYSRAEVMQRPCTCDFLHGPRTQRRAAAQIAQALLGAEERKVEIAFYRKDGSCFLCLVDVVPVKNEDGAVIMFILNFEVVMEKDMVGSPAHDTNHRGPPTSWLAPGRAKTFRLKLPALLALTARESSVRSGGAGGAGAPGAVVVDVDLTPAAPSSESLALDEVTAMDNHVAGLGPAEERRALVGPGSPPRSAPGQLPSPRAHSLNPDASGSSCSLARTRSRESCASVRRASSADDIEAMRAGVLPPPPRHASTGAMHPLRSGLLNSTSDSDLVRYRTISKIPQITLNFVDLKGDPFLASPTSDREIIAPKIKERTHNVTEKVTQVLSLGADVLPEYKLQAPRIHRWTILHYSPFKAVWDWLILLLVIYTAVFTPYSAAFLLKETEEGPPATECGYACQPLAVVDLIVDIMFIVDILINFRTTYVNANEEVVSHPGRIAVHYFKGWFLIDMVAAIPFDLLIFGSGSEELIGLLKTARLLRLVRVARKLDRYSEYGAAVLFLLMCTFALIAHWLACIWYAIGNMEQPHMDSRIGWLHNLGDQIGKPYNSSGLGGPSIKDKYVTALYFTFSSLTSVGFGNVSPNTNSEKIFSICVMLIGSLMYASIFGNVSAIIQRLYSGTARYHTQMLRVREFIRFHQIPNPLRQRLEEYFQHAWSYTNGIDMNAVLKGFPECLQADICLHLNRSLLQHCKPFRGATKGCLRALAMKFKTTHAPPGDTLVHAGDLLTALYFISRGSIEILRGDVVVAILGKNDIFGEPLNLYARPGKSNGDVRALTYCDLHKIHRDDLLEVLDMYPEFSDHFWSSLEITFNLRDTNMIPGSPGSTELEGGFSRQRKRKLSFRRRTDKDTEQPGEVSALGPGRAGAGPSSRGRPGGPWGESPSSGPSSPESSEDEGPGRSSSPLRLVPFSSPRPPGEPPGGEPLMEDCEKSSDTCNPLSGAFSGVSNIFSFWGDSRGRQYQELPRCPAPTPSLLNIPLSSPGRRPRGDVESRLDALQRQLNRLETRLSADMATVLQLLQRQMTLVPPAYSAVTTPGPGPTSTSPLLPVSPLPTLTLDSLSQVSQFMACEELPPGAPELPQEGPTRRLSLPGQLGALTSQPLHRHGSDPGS
Histamine H3 receptor (Mus musculus, UniProt P58406), sequence (P58406 whole entry): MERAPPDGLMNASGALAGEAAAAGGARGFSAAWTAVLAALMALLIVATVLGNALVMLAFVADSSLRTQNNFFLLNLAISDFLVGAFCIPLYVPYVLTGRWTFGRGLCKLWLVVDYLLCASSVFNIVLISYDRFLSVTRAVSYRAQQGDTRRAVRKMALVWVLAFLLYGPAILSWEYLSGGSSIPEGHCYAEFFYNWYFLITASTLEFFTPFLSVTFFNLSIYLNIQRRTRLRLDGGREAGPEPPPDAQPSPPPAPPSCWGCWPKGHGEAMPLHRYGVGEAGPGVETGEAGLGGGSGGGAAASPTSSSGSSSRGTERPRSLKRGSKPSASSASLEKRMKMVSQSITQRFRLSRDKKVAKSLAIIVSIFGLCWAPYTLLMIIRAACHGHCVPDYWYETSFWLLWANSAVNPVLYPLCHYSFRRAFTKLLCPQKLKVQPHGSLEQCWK
Histamine H3 receptor (Rattus norvegicus, UniProt Q9QYN8), sequence (Q9QYN8 whole entry): as the sequence (P58406 whole entry) above, with A15T, T286A, G290A, H387R, V389I counted along it

As a reminder, the IC50 is the concentration that gives 50% inhibition. As to `Cc1nc2c(F)cccc2c(=O)n1-c1ccc(OC2CCN(C3CCC3)CC2)cc1`, in data set [1], the IC50 was 0.84 nM.

`Cc1nc2cc(F)c(F)cc2c(=O)n1-c1ccc(OC2CCN(C3CCC3)CC2)cc1`: the figures for the IC50 in data set [2] and in data set [1] were more than 10000 nM and 0.91 nM, respectively.

With `Cc1nc2c(Cl)cccc2c(=O)n1-c1ccc(OC2CCN(C3CCC3)CC2)cc1`, the IC50 in [1] is 1.7 nM.

The clearance is the rate of elimination divided by the concentration. One may read the Cmax as the maximum level reached in the sampled fluid or tissue. As usually defined, the AUC(0-inf) is total exposure, with the tail of the curve extrapolated. The term AUC denotes the area under the concentration-time curve, a measure of exposure. As usually defined, the Ki is the dissociation constant of the complex between target and ligand, obtained from inhibition or displacement. In general, bioavailability refers to the share of a dose that reaches the circulation, judged against a reference dose that is usually intravenous. With `Cc1cccc2nc(C)n(-c3ccc(OC4CCN(C5CCC5)CC4)cc3)c(=O)c12`, in [3], the Kp at 2 h was found to be 2.3. The clearance in data set [4] came to 25 mL/min/kg. Besides, the values for the maximum concentration (Cmax) in data set [5], in [7] and in [21] were 1100 nM, 560 nM and 20 nM, respectively. Also, the results for the Ratio in [6], in data set [11] and in data set [19] were 1, 0.03 and 0.9, respectively. Besides, the IC50 in data set [2] was more than 10000 nM; in data set [1] it was 0.27 nM. For the same compound, the concentration at 2 h turned out to be 1400 nM in [8] and 100 nM in data set [14]. For the same compound, in data set [9], the AUC(0-inf) turned out to be 2.33 µM·h. Further, the F in data set [10] came out at 76%; in [17], 1%. Besides, the Drug uptake in data set [12] is 3.2 nmol/g. Moreover, the figures for the AUC in [13] and in data set [22] were 5.6 µM·h and 0.08 µM·h, respectively. Besides, the Ki in [15] turned out to be 3.9 nM; in data set [16] it was 1.7 nM; in data set [18], 1.8 nM. Moreover, the bioavailability in data set [20] turned out to be 40%.

For `COc1cccc2nc(C)n(-c3ccc(OC4CCN(C5CCC5)CC4)cc3)c(=O)c12`, the IC50 in [2] is more than 10000 nM; in data set [1] it was 1.2 nM.

On to `Cc1nc2ccccc2c(=O)n1-c1ccc(OC2CCN(C)CC2)cc1`, for which the IC50 in [1] worked out at 740 nM.

For the compound `Cc1nc2ccccc2c(=O)n1-c1ccc(OC2CCN(C3CCCC3)CC2)cc1`, the IC50 in [2] is more than 10000 nM; in [1], 3.2 nM.

For the compound `Cc1nc2ccccc2c(=O)n1-c1ccc(OC2CCN(C3CCCCC3)CC2)cc1`, the IC50 in data set [1] is 43 nM.

`Cc1nc2cc(F)ccc2c(=O)n1-c1ccc(OC2CCN(C3CCC3)CC2)cc1`: in data set [1], the half-inhibitory concentration (IC50) amounted to 1.3 nM.

In the case of `Cc1nc2ccccc2c(=O)n1-c1ccc(OC2CCN(C(C)C)CC2)cc1`, the half-maximal inhibitory concentration (IC50) in data set [1] was found to be 14 nM.

For the compound `Cc1nc2ccc(F)cc2c(=O)n1-c1ccc(OC2CCN(C3CCC3)CC2)cc1`, the IC50 in [2] was more than 10000 nM; in data set [1], 1.2 nM.

Consider `Cc1nc2cnccc2c(=O)n1-c1ccc(OC2CCN(C3CCC3)CC2)cc1`, for which the IC50 in [2] was more than 10000 nM; in [1], 1.8 nM.

`Cc1nc2cc(Cl)ccc2c(=O)n1-c1ccc(OC2CCN(C3CCC3)CC2)cc1`: the IC50 in data set [2] turned out to be 3900 nM; in [1] it was 3 nM.

For the compound `Cc1nc2ccc(Cl)cc2c(=O)n1-c1ccc(OC2CCN(C3CCC3)CC2)cc1`, the results for the IC50 in [2] and in data set [1] were 5400 nM and 1.5 nM, respectively.

For the compound `Cc1nc2ccccc2c(=O)n1-c1ccc(OC2CCN(C3CCC3)C2)cc1` (centres undefined), the IC50 in [1] worked out at 103 nM.

As for `Cc1nc2ccccc2c(=O)n1-c1ccc(OC2CCCN(C3CCCC3)CC2)cc1` (centres undefined), the IC50 in data set [1] worked out at 7 nM.

Take `Cc1nc2cccc(Cl)c2c(=O)n1-c1ccc(OC2CCN(C3CCC3)CC2)cc1`: the IC50 in data set [2] was more than 10000 nM; in data set [1], 0.34 nM.

Regarding `COc1ccc2c(=O)n(-c3ccc(OC4CCN(C5CCC5)CC4)cc3)c(C)nc2c1`, the IC50 in data set [2] is more than 10000 nM; in data set [1], 1.8 nM.

Take `CCCN1CCC(Oc2ccc(-n3c(C)nc4ccccc4c3=O)cc2)CC1`: in data set [1], the IC50 is 60 nM.

As for `Cc1nc2ccccc2c(=O)n1-c1ccc(O[C@H]2CC[C@H](N3CCCC3)CC2)cc1`, the IC50 in data set [1] amounted to 813 nM.

Turning to `Cc1nc2ncccc2c(=O)n1-c1ccc(OC2CCN(C3CCC3)CC2)cc1`, the concentration for half-maximal inhibition (IC50) in data set [2] was more than 10000 nM; in [1], 1.6 nM.

As for `Cc1nc2ccccc2c(=O)n1-c1ccc(OC2CCN(C3CCC3)CC2)cc1`, the concentration for half-maximal inhibition (IC50) was more than 10000 nM in data set [2] and 1.5 nM in data set [1].

On to `Cc1nc2ccccc2c(=O)n1-c1ccc(OC2CCN(C3CCCC3)C2)cc1` (centres undefined), for which the IC50 in data set [1] is 37 nM.

Regarding `Cc1nc2ccncc2c(=O)n1-c1ccc(OC2CCN(C3CCC3)CC2)cc1`, the values for the IC50 in data set [2] and in [1] were more than 10000 nM and 2 nM, respectively.

Take `CNC(=O)c1ccc(Oc2ccc3c(c2)CCN(C2CCC2)CC3)nc1` [GSK189254]: the half-inhibitory concentration (IC50) in data set [1] is 0.55 nM.

On to `Cc1nc2ccccc2c(=O)n1-c1ccc(OC2CCCN(C3CCC3)CC2)cc1` (centres undefined), for which the IC50 in data set [2] is 7300 nM; in data set [1], 10 nM.

Regarding `COc1cccc2c(=O)n(-c3ccc(OC4CCN(C5CCC5)CC4)cc3)c(C)nc12`, the IC50 in data set [2] was more than 10000 nM; in [1], 4.2 nM.

As to `Cc1nc2ccccc2c(=O)n1-c1ccc(OC2CCC(N3CCCC3)C2)cc1` (stereo in doubt; 3b), the IC50 in data set [2] turned out to be 10000 nM; in data set [1], 8.6 nM.

Turning to `COc1ccc2nc(C)n(-c3ccc(OC4CCN(C5CCC5)CC4)cc3)c(=O)c2c1`, the values for the IC50 in data set [2] and in data set [1] were more than 10000 nM and 1.5 nM, respectively.

Turning to `CCN1CCC(Oc2ccc(-n3c(C)nc4ccccc4c3=O)cc2)CC1`, the IC50 in data set [1] was found to be 49 nM.

As to `Cc1nc2ccccc2c(=O)n1-c1ccc(O[C@H]2CC[C@@H](N3CCCC3)CC2)cc1`, the IC50 in data set [1] turned out to be 10 nM.

Consider `CCCCN1CCC(Oc2ccc(-n3c(C)nc4ccccc4c3=O)cc2)CC1`, for which the IC50 in data set [1] was determined as 91 nM.

Take `Cc1nc2ccccc2c(=O)n1-c1ccc(OC2CCNCC2)cc1`: the IC50 in [1] is more than 1000 nM.

For `Cc1nc2cccnc2c(=O)n1-c1ccc(OC2CCN(C3CCC3)CC2)cc1`, the IC50 in [2] is more than 10000 nM; in data set [1], 14 nM.

Take `Cc1nc2ccccc2c(=O)n1-c1ccc(OC2CCC(N3CCCC3)C2)cc1` (stereo in doubt; 3a): the results for the IC50 in [2] and in data set [1] were more than 10000 nM and 3.4 nM, respectively.
